# Source: PubChem BioAssay (Broad Institute)
# Vif imaging = HIV Vif inhibition. HEK293T cells, Vif self-association by quenched fluorescence, imaging, 24 h. inhibition, % at 7.49 µM. 0.35% of 340,000 active. AID 602346; in the data active means inhibition above about 50%, passing the limit was not always enough
# S100A4 inh HTS = S100A4-myosin IIA interaction inhibition | P26447 | S100A4/TAMRA-MyoIIA peptide fluorescence polarization | inhibition, % at 10.7 µM | 0.14% of 360,000 active;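 active means mean inhibition of at least 70% across replicates, with every replicate also reaching that level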
# Target sequence (P26447 whole entry, looked up): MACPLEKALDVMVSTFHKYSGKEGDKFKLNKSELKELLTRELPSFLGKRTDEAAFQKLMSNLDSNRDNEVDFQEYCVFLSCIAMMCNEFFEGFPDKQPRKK
#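 Material: S100A4 monomer (human). Medium: Calcium-containing HEPES buffer, pH 7.2. Probe or stimulus: labelled myosin peptide probe, 5 nM. Compound dosing: one concentration per compound. Timing: polarization read 5 min after assay mix addition, stable 5–60 min. Benchmarks: DMSO as neutral control, TFP as positive control.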
# rRNA inh HTS = inhibitors of bacterial rRNA selective over humanized ribosomes; E. coli WT GFP vs humanized-ribosome RFP mutants, fluorescence, 24 h; stronger effect = lower value; DMSO median 0, no signal -100; GFP signal change (wild-type ribosome), % (test concentration not listed); 1.6% of 350,000 active; AID 720706;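 active means significant combined selectivity score with lowered wild-type GFP, culture density cut under 30%, mutant RFP and density less affected; inactive means any of these conditions unmet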
# FN deposition inh = fibronectin deposition inhibition; AH1F fibroblasts, Alexa488-fibronectin deposition fluorescence, overnight; inhibition, % at 12.6 µM; 0.086% of 350,000 active;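 active means mean inhibition across replicates of 30% or more, regardless of how many single replicates reach that level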
#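 Material – AH1F fibroblast monolayer, labelled fibronectin deposition · Reagent – labelled fibronectin 24 nM · Timing – 1 h adhesion, overnight exposure · Measured by – fluorescence at 485 nm excitation, 525 nm emission · Read-out – inhibition of fibronectin deposition signal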
# miR122 inh = inhibitors of miR-122 in Huh7 cells | 0.3% of 340,000 active | AID 602342 | Huh7 miR-122 Renilla luciferase sensor, 48 h; neutral wells = 0, positive control = 100 | activation (reporter increase), % at 12.5 µM;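 active means mean replicate activation score at least 90 and every replicate individually at or above 90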;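 further: higher luciferase means less miR-122 activity so hits act as miR-122 inhibitors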
# HIV Env fusion = blocks HIV Env-driven cell-cell fusion; HeLa-JRFL Env/CEM21 cell fusion, luciferase; inhibition, % at 12.3 µM; 1.1% of 360,000 active; AID 651610;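 active means mean replicate inhibition score of at least 50 and every replicate individually at or above 50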
# Numbers stand for hits; n = inactive; u = inconclusive; x = no result given; [ ] = remark or other dose. The list is not random: actives were taken first. Their share in the collection is about 2.6%.
SMILES,Vif imaging,S100A4 inh HTS,rRNA inh HTS,FN deposition inh,miR122 inh,HIV Env fusion
CCC(=O)Nc1ccc2c(c1)C(=O)N(C)C[C@H](OC)[C@@H](C)CN(C(=O)CC1CC1)[C@@H](C)CO2,x,n,n,n,n,x
COc1cccc(NC(=O)C2(C)CCN2Cc2ccc(OC)c3ccccc23)c1 (stereo unspecified),n,n,x,n,n,n
CO[C@H]1CN(C)C(=O)c2ccc(NC(=O)C3CCC3)cc2OC[C@H](C)N(CC2CCCCC2)C[C@H]1C,x,x,n,n,x,n
CCC(=O)N1[C@H](CO)[C@H](c2ccc(-c3ccccc3OC)cc2)C12CN(C(C)=O)C2,x,n,n,x,x,x
O=C(Nc1ccc(S(=O)(=O)NCc2ccccc2)cc1)Nc1ccc2c(c1)OCO2,n,n,n,x,243,x
O=C(C1CCCC1)N1CC2(C1)[C@H](c1ccccc1)[C@@H](CO)N2CC1CCCC1,x,n,n,n,x,x
O=C(C[C@@H]1CC[C@@H]2[C@H](COC[C@H](O)CN2Cc2nccs2)O1)NCc1ccc(-c2ccccc2)cc1,x,n,n,n,n,x
COc1cccc(C(=O)/C=C/Nc2ccc(S(=O)(=O)Nc3nc(C)cc(C)n3)cc2)c1,n,n,-21.2,n,x,n
O=C(Oc1cccc(OC(=O)c2ccco2)c1)c1ccco1,n,n,-23,n,n,n
O=S(=O)(c1ccccc1)N1CCN=C1SCc1ccc(Cl)c(Cl)c1,n,x,x,n,x,x
O=C(N[C@@H]1CC[C@H](CC(=O)N2CCOCC2)O[C@@H]1CO)c1ccccn1,x,n,n,x,x,x
C[C@@H]1CN([C@@H](C)CO)S(=O)(=O)c2ccc(-c3ccncc3)cc2O[C@H]1CN(C)C(=O)C1CCCCC1,x,x,n,x,n,n
O=C(NCC[C@@H]1CC[C@@H](NC(=O)C2CCCCC2)[C@@H](CO)O1)c1cc(Cl)cc(Cl)c1,x,n,n,n,x,n
COCC(C)n1c(SCc2nc(N)nc(Nc3ccccc3C)n2)nc2ccccc2c1=O (stereo unspecified),n,x,x,33,n,n
N=c1c2c(n(Cc3cccc(Cl)c3)c3c1CCC3)CCCC2,n,n,-52,x,x,x
COc1ccccc1NS(=O)(=O)c1cc(NC(=O)Nc2ccc(Cl)cc2Cl)ccc1N1CCCCC1,n,x,x,n,u,n
Cc1nc(Nc2ccc(S(N)(=O)=O)cc2)sc1C(=O)Nc1ccccc1,n,n,-35.1,n,x,n
C[C@@H]1CCCCO[C@@H](CN(C)C(=O)Nc2cccc3ccccc23)[C@@H](C)CN([C@@H](C)CO)C(=O)c2cc(NC(=O)Nc3ccc(C(F)(F)F)cc3)ccc2O1,x,n,n,x,x,n
C[C@@H]1CN([C@H](C)CO)C(=O)c2cc(C3=CCCCC3)cnc2O[C@@H]1CN(C)C(=O)c1cccnc1,x,x,n,x,x,n
O=C(O)c1ccc2nc(-c3ccccc3)sc2c1,n,x,x,x,n,n
O=C(COc1ccc2c(c1)C(=O)CC1(CCCCC1)O2)NCc1ccccc1,n,x,x,n,220,n
c1ccc(-c2nc3cccnc3nc2-c2ccccc2)cc1,n,n,-23.5,n,x,n
COc1ccc(NC(=O)Nc2ccc3c(c2)C(=O)N([C@H](C)CO)C[C@H](C)[C@H](CN(C)S(=O)(=O)c2ccc(C)cc2)O3)cc1,x,n,n,x,n,86.7[16.7 µM]
COc1ccc(S(=O)(=O)Nc2ccc3c(c2)C(=O)N([C@@H](C)CO)C[C@@H](C)[C@H](CN(C)C(=O)Nc2ccc4c(c2)OCO4)OCCCC[C@H](C)O3)cc1,x,n,n,n,n,n
CCOc1cc(C)cc2oc(=O)cc(-c3ccccc3)c12,n,n,-36.5,n,n,x
SMILES,Vif imaging,S100A4 inh HTS,rRNA inh HTS,FN deposition inh,miR122 inh,HIV Env fusion
COc1ccc(CN(C)S(=O)(=O)c2nnc(NC(=O)c3cccc(OC)c3)s2)cc1,n,n,n,n,n,n
O=C(CN1CCN(Cc2ccc(Cl)cc2)C1=O)NCCCN1CCN(c2ccc(F)cc2)CC1,n,x,x,n,n,67.7
O=C(CSc1nc2ccccc2c(=O)n1CC1CCCO1)NCC1CCCO1 (stereo unspecified),n,n,n,n,n,n
COc1ccc(Nc2cc(C)nc(NCc3ccccc3)n2)cc1,n,n,n,n,n,71.0
CCOc1ccc(NC(N)=O)cc1,65,n,n,x,x,x
O=C(COc1ccc(S(=O)(=O)N2CCOCC2)cc1)NC1CCCC1,n,x,x,x,n,x
C[C@@H]1CC[C@H]2C(=O)N3[C@@H](CC[C@@H](C)[C@@H]3c3ccc(Br)cc3)C(=O)N2[C@H]1c1ccc(Br)cc1,n,n,n,n,x,77
CCCCCc1c(-c2ccc(OC)cc2)ncn1CCc1ccccc1OC,x,n,n,n,x,61.7
